Hits are enriched below; roughly 2.7% of the tested compounds scored in any of these assays.
zVAD death inh – L929 zVAD cell death inhibition; AID 1377; L929 zVAD necroptosis rescue, ATP luminescence, 24 h; with zVAD 60 µM; viability rescue, % at 10 µM; hit rate 0.38% among 220,000;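 active = activation, scaled between plate controls, above about 75%, limit read from the data; inactive = activation under that limit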;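 note: 0% = zVAD with DMSO and 100% = DMSO alone without zVAD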
TNF death inh – blocks TNF-alpha induced death of Jurkat FADD-/- cells | Jurkat FADD-/- TNF necroptosis rescue, ATP luminescence, 24 h; 0 = TNF only, 100 = no-TNF cells | activation (protection from cell death), % at 10 µM | hit rate 0.068% among 220,000;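 active = activation, meaning protection from cell death, of at least 50% relative to plate controls; inactive = activation below 50%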;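 note: necroptosis triggered by 40 ng/mL TNF-alpha added together with compound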
M18AAP inhibitor – blocks P. falciparum M18 aspartyl aminopeptidase; recombinant PfM18AAP, H-Glu-NHMec fluorogenic cleavage; inhibition, % at 7.35 µM; hit rate 1.2% among 290,000; AID 1822;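 active = inhibition above the campaign mean inhibition over all tested compounds plus 3 SD, cut at about 28% in these data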;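 note: 0% = plate median of test compound wells and 100% = 2 mM ZnCl2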
Wee1 stabilizer – blocks degradation of human Wee1 kinase. reporter increase, % at 5 µM. P30291. hit rate 1.2% among 220,000. HeLa Luc-Wee1K328M stability, luciferase luminescence; 100% = proteasome inhibitor MG132 effect;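 active = activation above the mean of all tested compounds plus 3 SD, set per screening run, cut at about 8.8% in these data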;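 note: cells exposed to compound for 20 h before luminescence read; 0% = DMSO alone and 100% = MG132 at 30 µM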
RBBP9 inhibitor – human RBBP9 hydrolase inhibition; recombinant RBBP9, FP-Rh probe fluorescence polarization; inhibition, % at 7.94 µM; hit rate 0.2% among 220,000; AID 1515;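 active = inhibition above the campaign mean of all tested compounds plus 3 SD, cut at about 14% in these data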;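 note: plate controls were DMSO wells with RBBP9 for no effect and wells lacking RBBP9 protein for full effect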
Target sequence (O75884 whole entry, looked up): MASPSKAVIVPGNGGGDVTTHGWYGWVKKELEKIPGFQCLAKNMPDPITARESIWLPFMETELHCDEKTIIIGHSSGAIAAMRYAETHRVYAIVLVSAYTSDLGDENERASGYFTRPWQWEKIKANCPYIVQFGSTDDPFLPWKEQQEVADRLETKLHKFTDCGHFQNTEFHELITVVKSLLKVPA
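Assay system: recombinant human RBBP9; Reagent: Serine-hydrolase probe FP-Rh, 375 nM pre-mixing; Doses: 7.94 µM single dose, 0.794% DMSO; Incubation: 30 min then 45 min, 25 °C; Detection: fluorescence polarization (mP), excitation 525 nm, emission 598 nm; Evaluation: percent inhibition from mP, scaled between DMSO and no-protein wells.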
p97 inhibitor – blocks human p97 ATPase activity | P55072 | recombinant p97 ATPase, Kinase-Glo ATP luminescence, 3 h | inhibition, % at 8 µM | hit rate 0.42% among 220,000 | AID 1481; in the data active = inhibition above about 15%;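 note: 0% = DMSO vehicle and 100% = wells lacking enzyme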
Active calls of the source: *.

Results for CN(C)C(CNC(=O)CCCN1C(=O)c2cccc3cccc(c23)C1=O)c1ccccc1 (centres undefined) ?
M18AAP inhibitor: 11.6

How did CC1(C#CC[N+]2(C)CCCCC2)CCC2C(O1)c1ccccc1OC2(C)C (centres undefined) do in these assays?
zVAD death inh: 3.5; TNF death inh: 0.4; M18AAP inhibitor: -1.4; Wee1 stabilizer: -1.0; RBBP9 inhibitor: 0.6; p97 inhibitor: 2.1

What do the screens show for `Clc1ccccc1-c1ncc2ccccn12`?
zVAD death inh: 1.6; TNF death inh: -2.1; M18AAP inhibitor: 2.6; Wee1 stabilizer: 8.9*; RBBP9 inhibitor: 3.8; p97 inhibitor: 1.0

How did Cc1cc2cc(CNC(=S)NC3CCCCC3)ccc2[nH]1 do in these assays?
zVAD death inh: -0.5; TNF death inh: -0.3; M18AAP inhibitor: 4.0; Wee1 stabilizer: 9.9*; RBBP9 inhibitor: -6.4; p97 inhibitor: 3.2

What do the screens show for `O=C(Nc1nc(=O)c2ccccc2s1)c1ccc(Cl)cc1`?
zVAD death inh: -0.1; TNF death inh: -0.6; M18AAP inhibitor: 29.8*; Wee1 stabilizer: 7.4; RBBP9 inhibitor: -6.9; p97 inhibitor: -5.7

How did Cc1c(NC(=O)COC(=O)c2ccc(Br)o2)c(=O)n(-c2ccccc2)n1C do in these assays?
zVAD death inh: 2.2; TNF death inh: 0.9; M18AAP inhibitor: -11.5; Wee1 stabilizer: 4.0; RBBP9 inhibitor: -2.4; p97 inhibitor: 1.3

What do the screens show for `CCC(=O)Nc1nc2c(OC)ccc(OC)c2s1`?
zVAD death inh: 1.7; TNF death inh: 1.5; M18AAP inhibitor: -1.8; Wee1 stabilizer: -0.8; RBBP9 inhibitor: -0.9; p97 inhibitor: 8.0

What do the screens show for `COc1ccc(CNc2nc(NCc3ccc(OC)cc3)n(S(C)(=O)=O)n2)cc1`?
zVAD death inh: -1.1; TNF death inh: -0.3; M18AAP inhibitor: 0.3; Wee1 stabilizer: -1.8; RBBP9 inhibitor: -0.6; p97 inhibitor: 2.0

How did O=C(c1cc(COc2ccc3ncccc3c2)on1)N1CCC(O)CC1 do in these assays?
zVAD death inh: 0.8; TNF death inh: -1.6; M18AAP inhibitor: -2.6; Wee1 stabilizer: 0.5; RBBP9 inhibitor: -7.0; p97 inhibitor: 2.9

Results for N=C(N)SCc1cn2ccccc2n1 ?
zVAD death inh: 1.3; TNF death inh: 1.3; M18AAP inhibitor: -7.9; Wee1 stabilizer: 8.8*; RBBP9 inhibitor: -3.1; p97 inhibitor: -1.6

Results for N=C1C(c2ccccc2)=C(O)CN1c1cccc(S(=O)(=O)NCc2ccco2)c1 ?
zVAD death inh: 1.0; TNF death inh: 1.0; M18AAP inhibitor: -1.2; Wee1 stabilizer: 9.2*; RBBP9 inhibitor: -5.4; p97 inhibitor: 2.3

What do the screens show for `CCONC(=NC)c1nonc1N`?
zVAD death inh: 0.6; TNF death inh: 0.5; M18AAP inhibitor: 0.8; Wee1 stabilizer: 3.6; RBBP9 inhibitor: -9.3; p97 inhibitor: 0.3

Results for Cn1nccc1C(=O)Oc1ccc(/C=N/NC(=O)c2ccccc2O)cc1 ?
zVAD death inh: 1.2; TNF death inh: -0.7; M18AAP inhibitor: 9.2; Wee1 stabilizer: -1.0; RBBP9 inhibitor: 1.8; p97 inhibitor: 6.2

Results for Cc1cccn2cc(-c3ccc(Cl)cc3)nc12 ?
zVAD death inh: -1.2; TNF death inh: -1.4; M18AAP inhibitor: -2.8; Wee1 stabilizer: 1.5; RBBP9 inhibitor: -3.0; p97 inhibitor: -5.5

What do the screens show for `Cc1cc(C)c2c(=O)n(CC(=O)NC3CCCC3)sc2n1`?
zVAD death inh: 0.9; TNF death inh: -7.4; M18AAP inhibitor: 56.2*; Wee1 stabilizer: -0.4; RBBP9 inhibitor: -19.5; p97 inhibitor: -0.1

How did Cc1ccc2nc(N3CCN(c4cccc(C)c4C)CC3)c3nnnn3c2c1 do in these assays?
zVAD death inh: 0.7; TNF death inh: -1.7; M18AAP inhibitor: -8.6; Wee1 stabilizer: 10.4*; RBBP9 inhibitor: -8.8; p97 inhibitor: -1.7

How did O=C(Nc1nnc(C(F)(F)F)s1)c1ccc(Br)s1 do in these assays?
zVAD death inh: 2.4; TNF death inh: -3.8; M18AAP inhibitor: -3.0; Wee1 stabilizer: 9.8*; RBBP9 inhibitor: -2.3; p97 inhibitor: -0.6

What do the screens show for `C[C@@H]1Cc2c(O)c(O)cc(O)c2C(=O)O1`?
zVAD death inh: 2.3; TNF death inh: -1.3

Bioassay records (PubChem)
